Test results: ChEMBL document CHEMBL1124947, “Cationic antiprotozoal drugs. Trypanocidal activity of 2-(4'-formylphenyl)imidazo[1,2-a]pyridinium guanylhydrazones and related derivatives of quaternary heteroaromatic compounds” (J Med Chem, 1990)

Assays:
Mus musculus [1] = assay: Trypanocidal Activity at I.C.E. value 0.52 when administered subcutaneously.; format: functional
Outline: (§1)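 Blood-stage T. rhodesiense infection came from a standard inoculum lethal to all untreated mice. Drug was given by subcutaneous injection to groups of five mice. Survival beyond 30 days counted as cure. […] Sub-curative doses scored 0, and data were normalized at each dose.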

Mus musculus [2] = assay: Trypanocidal Activity at I.C.E. value 0.60 when administered perorally.; format: functional
[3] = tested on: Trypanosoma brucei rhodesiense; assay: In Vitro measurement of inhibition of thymidine uptake in cell culture of Trypanosoma rhodesiense; format: functional; conditions: read-out: ID50 (the source's name)
Outline: (§2)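 Parasites harvested from infected rats and incubated 3 h across a drug concentration series, usually 0.1–100 µg/mL. Incorporation of radiolabeled thymidine measured. ID50 is the concentration (µg/mL) producing 50% inhibition.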

[4] = tested on: Trypanosoma brucei rhodesiense; assay: In Vitro measurement of inhibition of leucine uptake in cell culture of Trypanosoma rhodesiense; format: functional; conditions: read-out: ID50 (the source's name)
Outline: (§3)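 Trypanosomes harvested from infected rats, cultured 3 h with several concentrations of drug, usually 0.1–100 µg/mL. Radiolabeled L-leucine uptake measured. ID50 is the concentration in µg/mL giving 50% inhibition of incorporation.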

Mus musculus [5] = assay: Curative activity of the Compound after Subcutaneous administration at a dose of 53 mg/kg and I.C.E. value of 0.82; 9/10; format: functional
Mus musculus [6] = assay: Fraction of mice that were cured after oral administration at a dose of 1.67 mg/kg and I.C.E. value of 0.56; format: functional
Mus musculus [7] = assay: Fraction of mice that were cured after oral administration at a dose of 212 mg/kg and I.C.E. value of 0.56; format: functional
Mus musculus [8] = assay: Fraction of mice that were cured after subcutaneous administration at a dose of 26 mg/kg and I.C.E. value of 0.82; format: functional
Mus musculus [9] = assay: Curative activity of the Compound after Subcutaneous administration at a dose of 106 mg/kg ( T-Toxic) and I.C.E. value of 0.82; 16/20 and 1 toxic; format: ADME, organism-based; design: dose 106 mg/kg, route subcutaneous; conditions: in vivo, sc
Mus musculus [10] = assay: Fraction of mice that were cured after oral administration at a dose of 6.6 mg/kg and I.C.E. value of 0.56; format: functional
Mus musculus [11] = assay: Curative activity of the Compound after oral administration at a dose of 53 mg/kg and I.C.E. value of 0.60; 5/5; format: functional
Mus musculus [12] = assay: Curative activity of the Compound after oral administration at a dose of 13 mg/kg and I.C.E. value of 0.60; 10/10; format: functional
Mus musculus [13] = assay: Curative activity of the Compound after Subcutaneous administration at a dose of 26 mg/kg and I.C.E. value of 0.82; […]; format: functional
Mus musculus [14] = assay: Fraction of mice that were cured after subcutaneous administration at a dose of 212 mg/kg and I.C.E. value of 0.82; format: functional
Mus musculus [15] = assay: Fraction of mice that were cured after subcutaneous administration at a dose of 1.67 mg/kg and I.C.E. value of 0.82; format: functional
Mus musculus [16] = assay: Trypanocidal Activity at I.C.E. value 0.82 when administered subcutaneously.; format: functional
Outline: (§4)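 Mice, in groups of five per dose, were given a standard inoculum of blood-stage T. rhodesiense that is lethal to all untreated controls, then dosed subcutaneously. Usually 11 dose levels were used (2^n × 0.42 mg/kg).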

Mus musculus [17] = assay: Curative activity of the Compound after Subcutaneous administration at a dose of 0.42 mg/kg and I.C.E. value of 0.82; 8/10; format: functional
Mus musculus [18] = assay: Curative activity of the Compound after oral administration at a dose of 212 mg/kg and I.C.E. value of 0.60; 5/5; format: functional
Mus musculus [19] = assay: Curative activity of the Compound after Subcutaneous administration at a dose of 53 mg/kg and I.C.E. value of 0.82; […]; format: functional
Mus musculus [20] = assay: Fraction of mice that were cured after subcutaneous administration at a dose of 6.6 mg/kg and I.C.E. value of 0.82; format: functional
Mus musculus [21] = assay: Fraction of mice that were cured after oral administration at a dose of 53 mg/kg and I.C.E. value of 0.56; format: functional
Mus musculus [22] = assay: Curative activity of the Compound after oral administration at a dose of 3.3 mg/kg and I.C.E. value of 0.60;1/5; format: functional
Mus musculus [23] = assay: Fraction of mice that were cured after subcutaneous administration at a dose of 424 mg/kg and I.C.E. value of 0.82; format: functional
Mus musculus [24] = assay: Curative activity of the Compound after oral administration at a dose of 0.83 mg/kg and I.C.E. value of 0.60; format: functional
Mus musculus [25] = assay: Curative activity of the Compound after Subcutaneous administration at a dose of 424 mg/kg ( T-Toxic)and I.C.E. value of 0.82; 4/20 and 16 toxic; format: ADME, organism-based; design: dose 424 mg/kg, route subcutaneous; conditions: in vivo, sc
Mus musculus [26] = assay: Fraction of mice that were cured after oral administration at a dose of 26 mg/kg and I.C.E. value of 0.56; format: functional
Mus musculus [27] = assay: Fraction of mice that were cured after oral administration at a dose of 0.42 mg/kg and I.C.E. value of 0.56; format: functional
Mus musculus [28] = assay: Curative activity of the Compound after oral administration at a dose of 1.67 mg/kg and I.C.E. value of 0.60; format: functional
Mus musculus [29] = assay: Fraction of mice that were cured after subcutaneous administration at a dose of 0.42 mg/kg and I.C.E. value of 0.82; format: functional
Mus musculus [30] = assay: Fraction of mice that were cured after oral administration at a dose of 106 mg/kg and I.C.E. value of 0.56; format: functional
Mus musculus [31] = assay: Fraction of mice that were cured after oral administration at a dose of 13 mg/kg and I.C.E. value of 0.56; format: functional
Mus musculus [32] = assay: Trypanocidal Activity at I.C.E. value 0.56 when administered perorally.; format: functional
[33] = tested on: Trypanosoma brucei rhodesiense; assay: In Vitro measurement of inhibition of thymidine uptake in cell culture of Trypanosoma rhodesiense.; format: functional; conditions: read-out: ID50 (the source's name); outline: as §2
Mus musculus [34] = assay: Curative activity of the Compound after Subcutaneous administration at a dose of 1.67 mg/kg and I.C.E. value of 0.82; 19/20; format: functional
Mus musculus [35] = assay: Fraction of mice that were cured after subcutaneous administration at a dose of 106 mg/kg and I.C.E. value of 0.82; format: functional
Mus musculus [36] = assay: Curative activity of the Compound after Subcutaneous administration at a dose of 3.3 mg/kg and I.C.E. value of 0.82; 10/10; format: functional
Mus musculus [37] = assay: Curative activity of the Compound after oral administration at a dose of 26 mg/kg and I.C.E. value of 0.60; 15/15; format: functional
Mus musculus [38] = assay: Curative activity of the Compound after oral administration at a dose of 6.6 mg/kg and I.C.E. value of 0.60; 2/5; format: functional
[39] = tested on: Trypanosoma brucei rhodesiense; assay: In Vitro measurement of inhibition of Leucine uptake in cell culture of Trypanosoma rhodesiense.; format: functional; conditions: read-out: ID50 (the source's name); outline: as §3
Mus musculus [40] = assay: Fraction of mice that were cured after subcutaneous administration at a dose of 0.83 mg/kg and I.C.E. value of 0.82; format: functional
Mus musculus [41] = assay: Fraction of mice that were cured after oral administration at a dose of 424 mg/kg and I.C.E. value of 0.56; format: functional
Mus musculus [42] = assay: Fraction of mice that were cured after subcutaneous administration at a dose of 3.3 mg/kg and I.C.E. value of 0.82; format: functional
Mus musculus [43] = assay: Curative activity of the Compound after oral administration at a dose of 106 mg/kg and I.C.E. value of 0.60; 10/10; format: functional
Mus musculus [44] = assay: Fraction of mice that were cured after oral administration at a dose of 0.83 mg/kg and I.C.E. value of 0.56; format: functional
Mus musculus [45] = assay: Curative activity of the Compound after Subcutaneous administration at a dose of 212 mg/kg ( T-Toxic) and I.C.E. value of 0.82; 5/10 and 5 toxic; format: ADME, organism-based; design: dose 212 mg/kg, route subcutaneous; conditions: in vivo, sc
Mus musculus [46] = assay: Curative activity of the Compound after oral administration at a dose of 0.42 mg/kg and I.C.E. value of 0.60; format: functional
Mus musculus [47] = assay: Fraction of mice that were cured after subcutaneous administration at a dose of 13 mg/kg and I.C.E. value of 0.82; format: functional
Mus musculus [48] = assay: Curative activity of the Compound after Subcutaneous administration at a dose of 0.83 mg/kg and I.C.E. value of 0.82;20/20; format: functional
Mus musculus [49] = assay: Fraction of mice that were cured after oral administration at a dose of 3.3 mg/kg and I.C.E. value of 0.56; format: functional
Mus musculus [50] = assay: Fraction of mice that were cured after subcutaneous administration at a dose of 53 mg/kg and I.C.E. value of 0.82; format: functional
Mus musculus [51] = assay: Curative activity of the Compound after oral administration at a dose of 424 mg/kg and I.C.E. value of 0.60; 10/10; format: functional
[52] = tested on: Trypanosoma brucei rhodesiense; assay: In Vitro measurement of inhibition of Thymidine uptake in cell culture of Trypanosoma rhodesiense.; format: functional; conditions: read-out: ID50 (the source's name)
Mus musculus [53] = assay: Trypanocidal Activity at I.C.E. value 0.38 when administered subcutaneously.; format: functional; outline: as §1
Mus musculus [54] = assay: Trypanocidal Activity at I.C.E. value 0.55 when administered perorally.; format: functional
Mus musculus [55] = assay: Trypanocidal Activity at I.C.E. value 0.87 when administered subcutaneously.; format: functional; outline: as §4

CNC(=N)N/N=C/c1ccc(-c2cn3ccsc3[n+]2C)cc1.I.[I-]
CD50 (Mus musculus [1]): 0.4 mg/kg
CD50 (Mus musculus [2]): 6.6 mg/kg
IC50 [3]: 1.5 µg/mL
IC50 [4]: 1.2 µg/mL

Cc1ccc(S(=O)(=O)O)cc1.Cc1ccc(S(=O)(=O)[O-])cc1.Cc1ccc2n(c1)cc(-c1ccc(/C=N/NC(=N)N)cc1)[n+]2C
Survivors (Mus musculus [5]): 9
Fraction cured (Mus musculus [6]): 0
Fraction cured (Mus musculus [7]): 1
Fraction cured (Mus musculus [8]): 0.97
Survivors (Mus musculus [9]): 16
Fraction cured (Mus musculus [10]): 0.4
Survivors (Mus musculus [11]): 5
Survivors (Mus musculus [12]): 10
Survivors (Mus musculus [13]): 29
Fraction cured (Mus musculus [14]): 0.5
Fraction cured (Mus musculus [15]): 0.95
CD50 (Mus musculus [16]): 0.2 mg/kg
Survivors (Mus musculus [17]): 8
Survivors (Mus musculus [18]): 5
Survivors (Mus musculus [19]): 9
Fraction cured (Mus musculus [20]): 1
Fraction cured (Mus musculus [21]): 1
Survivors (Mus musculus [22]): 1
Fraction cured (Mus musculus [23]): 0.2
Survivors (Mus musculus [24]): 0
Survivors (Mus musculus [25]): 4
Fraction cured (Mus musculus [26]): 1
Fraction cured (Mus musculus [27]): 0
Survivors (Mus musculus [28]): 0
Fraction cured (Mus musculus [29]): 0.8
Fraction cured (Mus musculus [30]): 1
Fraction cured (Mus musculus [31]): 1
CD50 (Mus musculus [32]): 6.6 mg/kg
IC50 [33]: 0.4 µg/mL
Survivors (Mus musculus [34]): 19
Fraction cured (Mus musculus [35]): 0.8
Survivors (Mus musculus [36]): 10
Survivors (Mus musculus [37]): 15
Survivors (Mus musculus [38]): 2
IC50 [39]: 0.5 µg/mL
Fraction cured (Mus musculus [40]): 1
Fraction cured (Mus musculus [41]): 1
Fraction cured (Mus musculus [42]): 1
Survivors (Mus musculus [43]): 10
Fraction cured (Mus musculus [44]): 0
Survivors (Mus musculus [45]): 5
Survivors (Mus musculus [46]): 0
Fraction cured (Mus musculus [47]): 1
Survivors (Mus musculus [48]): 20
Fraction cured (Mus musculus [49]): 0.2
Fraction cured (Mus musculus [50]): 0.9
Survivors (Mus musculus [51]): 10

Br.CSC(=N)N/N=C/c1ccc(-c2cn3cc(C)ccc3[n+]2C)cc1.[Br-]
IC50 [52]: 4 µg/mL
CD50 (Mus musculus [53]): 26 mg/kg
IC50 [39]: > 10 µg/mL

COc1ccc2n(c1)cc(-c1ccc(/C=N/NC(=N)N)cc1)[n+]2C.Cc1ccc(S(=O)(=O)O)cc1.Cc1ccc(S(=O)(=O)[O-])cc1
CD50 (Mus musculus [54]): 6.6 mg/kg
IC50 [3]: 5.9 µg/mL
IC50 [4]: 4.3 µg/mL
CD50 (Mus musculus [55]): 0.4 mg/kg
